What all share (format): cell-based
Series [1] addresses T1, Retinoic acid receptor RXR-alpha/oxysterols receptor LXR-alpha (Homo sapiens, UniProt P19793+Q13133).
T1 sequence (P19793 whole entry): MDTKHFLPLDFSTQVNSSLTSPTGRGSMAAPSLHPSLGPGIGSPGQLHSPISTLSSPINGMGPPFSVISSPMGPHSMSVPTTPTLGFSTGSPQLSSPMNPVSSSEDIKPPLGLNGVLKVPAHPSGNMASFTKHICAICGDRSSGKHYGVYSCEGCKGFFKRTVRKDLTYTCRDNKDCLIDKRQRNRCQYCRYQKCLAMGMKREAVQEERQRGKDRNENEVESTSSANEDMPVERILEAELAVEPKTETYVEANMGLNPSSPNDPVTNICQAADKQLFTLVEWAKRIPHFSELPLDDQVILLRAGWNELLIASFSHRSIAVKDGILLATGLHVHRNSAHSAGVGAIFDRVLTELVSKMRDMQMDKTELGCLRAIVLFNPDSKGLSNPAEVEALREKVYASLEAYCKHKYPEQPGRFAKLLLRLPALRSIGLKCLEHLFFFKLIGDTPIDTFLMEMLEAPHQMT
T1 sequence (Q13133 whole entry): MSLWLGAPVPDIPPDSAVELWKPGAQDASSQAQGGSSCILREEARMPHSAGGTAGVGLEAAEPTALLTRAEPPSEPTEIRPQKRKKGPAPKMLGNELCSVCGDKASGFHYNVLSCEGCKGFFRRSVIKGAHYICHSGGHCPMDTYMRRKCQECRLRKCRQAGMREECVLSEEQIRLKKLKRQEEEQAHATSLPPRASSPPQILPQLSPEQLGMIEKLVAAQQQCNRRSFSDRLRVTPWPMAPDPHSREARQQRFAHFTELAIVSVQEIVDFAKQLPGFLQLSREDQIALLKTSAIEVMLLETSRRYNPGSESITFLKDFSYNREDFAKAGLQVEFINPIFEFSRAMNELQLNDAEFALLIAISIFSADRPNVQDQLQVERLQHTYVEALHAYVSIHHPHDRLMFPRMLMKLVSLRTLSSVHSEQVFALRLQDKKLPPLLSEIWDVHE
Put plainly: Agonist activity at human RXRalpha/LXRalpha expressed in human HCT116 cells assessed as reduction in SREBP-mediated transcription activity at 100 nM incubated for 24 hrs by luciferase reporter gene assay in presence of 100 nM LXR agonist TO901317 relative to bexarotene. As to conditions: 0.1 µM; call rule not given here. Further details: scale not given: the % may be the effect or the level left. The method in brief: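 HCT116 cells co-transfected for 24 h with 100 ng pBP1c(6500)-Luc (about 6500 bp murine SREBP-1c promoter), 10 ng human LXRα and 20 ng renilla. Treated 24 h with compound at 100 nM, alone or with 100 nM TO901317. Luciferase output. Three independent assays in triplicate; bexarotene = 100%.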

Series [2] deals with T2, Retinoic acid receptor RXR-alpha (Homo sapiens) (UniProt P19793).
T2 sequence (whole entry): T1 sequence (P19793 whole entry)
Briefly: Agonist activity at human RXRalpha expressed in human HCT116 cells assessed as increase in RXRE-mediated transcription at 25 nM incubated for 24 hrs by RXRE luciferase reporter gene assay relative to bexarotene. The method, boiled down:
(§1)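 HCT-116 cells (80,000/well) co-transfected for 24 h with 250 ng RXRE-luciferase reporter (DR1 element from the rat cellular retinol binding protein II gene), 25 ng pSG5-human RXRα and 20 ng renilla. Dosed 24 h at 25, 100 or 1000 nM final; ethanol or DMSO vehicle 0.1%. Dual-luciferase read-out. Three independent assays in triplicate; bexarotene = 100%.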

For series [3], the target named is T2, Retinoic acid receptor RXR-alpha (Homo sapiens). Briefly: Agonist activity at human RXRalpha expressed in human HCT116 cells assessed as increase in RXRE-mediated transcription at 100 nM incubated for 24 hrs by RXRE luciferase reporter gene assay relative to bexarotene. The method in brief: as §1
Series [4] deals with T3, Retinoid X receptor (Homo sapiens) (UniProt P28702+P48443+P19793). Briefly: Agonist activity at human RXR binding domain and activation domain expressed in human HCT116 cells assessed as rexinoid activity at 1000 nM incubated for 24 hrs by luciferase reporter gene based mammalian two-hybrid assay relative to bexarotene. The method in brief:
(§2)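 HCT-116 cells plated overnight (80,000/well, DMEM with 10% FBS), co-transfected for 24 h with human RXR binding-domain (bait) and activation-domain (prey) vectors, pFR-Luc Gal4 reporter and renilla control. Treated 24 h at 25, 100 or 1000 nM final; vehicle ethanol or DMSO 0.1%. Dual-luciferase read-out. Three independent assays in triplicate; bexarotene set to 100%.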

A further series has as its target T4, Retinoid X receptor (Homo sapiens, UniProt P28702+P48443+P19793).
T4 sequence (P28702 whole entry): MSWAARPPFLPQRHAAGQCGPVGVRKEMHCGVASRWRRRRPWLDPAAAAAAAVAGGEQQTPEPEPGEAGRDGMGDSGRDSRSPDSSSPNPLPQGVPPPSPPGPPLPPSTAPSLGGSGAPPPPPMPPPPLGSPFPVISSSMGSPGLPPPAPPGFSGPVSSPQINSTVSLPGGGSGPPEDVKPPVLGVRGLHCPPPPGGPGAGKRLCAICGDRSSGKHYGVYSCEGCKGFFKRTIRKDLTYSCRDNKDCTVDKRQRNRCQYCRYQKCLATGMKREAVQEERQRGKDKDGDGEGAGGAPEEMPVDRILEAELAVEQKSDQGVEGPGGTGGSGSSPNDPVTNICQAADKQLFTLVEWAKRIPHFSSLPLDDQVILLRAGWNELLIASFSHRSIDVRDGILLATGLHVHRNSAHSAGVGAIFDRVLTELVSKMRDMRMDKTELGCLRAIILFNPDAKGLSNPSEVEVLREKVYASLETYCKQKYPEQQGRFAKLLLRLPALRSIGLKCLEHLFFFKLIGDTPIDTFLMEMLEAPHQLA
T4 sequence (P48443 whole entry): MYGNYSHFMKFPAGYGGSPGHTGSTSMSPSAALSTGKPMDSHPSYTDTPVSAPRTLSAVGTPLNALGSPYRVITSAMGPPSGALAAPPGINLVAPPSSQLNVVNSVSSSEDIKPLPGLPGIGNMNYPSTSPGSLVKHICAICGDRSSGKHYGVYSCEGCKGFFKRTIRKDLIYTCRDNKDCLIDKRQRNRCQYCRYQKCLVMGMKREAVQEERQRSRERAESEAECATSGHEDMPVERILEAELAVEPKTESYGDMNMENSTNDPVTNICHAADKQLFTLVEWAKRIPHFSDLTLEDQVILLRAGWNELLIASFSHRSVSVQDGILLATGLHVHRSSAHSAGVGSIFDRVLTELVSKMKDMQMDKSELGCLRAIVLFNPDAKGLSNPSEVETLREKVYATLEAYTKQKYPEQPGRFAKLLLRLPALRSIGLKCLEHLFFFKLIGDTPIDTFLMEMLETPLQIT
T4 sequence (P19793 whole entry): T1 sequence (P19793 whole entry)
Put plainly: Agonist activity at human RXR binding domain and activation domain expressed in human HCT116 cells assessed as rexinoid activity incubated for 24 hrs by luciferase reporter gene based mammalian two-hybrid assay.

Series [5] deals with T3, Retinoid X receptor (Homo sapiens). Briefly: Agonist activity at human RXR binding domain and activation domain expressed in human HCT116 cells assessed as rexinoid activity at 25 nM incubated for 24 hrs by luciferase reporter gene based mammalian two-hybrid assay relative to bexarotene. The method, boiled down:
as §2

`CCN(c1ncc(C(=O)O)cn1)c1cc2c(cc1C)C(C)(C)CCC2(C)C`: the Activity in series [1] fell in the range of 13 to 17%; in series [2], 27 to 66%; in series [3], 68 to 89%; in series [4], 35 to 58%. In addition, on Retinoid X receptor, the 50% effective concentration (EC50) is on record as 18.2 nM. Moreover, in series [5], the fold change (FC) stood at 2.
For the compound `CCN(c1ccc(C(=O)O)c(F)c1)c1cc2c(cc1C)C(C)(C)CCC2(C)C`, the Activity in series [2] lay in the range of 27 to 66%; in series [3] it was 16 to 32%; in series [4] it was 51 to 56%; in series [5], 140 to 150%. In addition, at Retinoid X receptor, the concentration for a half-maximal effect (EC50) worked out at 33.8 nM.
As to `CCN(c1ccc2c(c1)C(C)(C)CCC2(C)C)c1cnc(C(=O)O)cn1`, the figures for the Activity in series [1], in series [4] and in series [5] were 33%, 35 to 58% and 11.3%, respectively. Besides, the EC50 on Retinoid X receptor came out at 364.3 nM.
For `CCN(c1ccc2c(c1)C(C)(C)CCC2(C)C)c1ccc(C(=O)O)cn1`, the Activity in series [1] lay in the range of 13 to 17%; in series [2] it was 27 to 66%; in series [3] it was 68 to 89%; in series [4] it was 35 to 58%. Moreover, the EC50 on Retinoid X receptor is 13.8 nM. The fold change (FC) in series [5] was 2.
In the case of `CCN(c1ccc(C(=O)O)cc1)c1cc2c(cc1C)C(C)(C)CCC2(C)C`, the Activity in series [2] was 27 to 66%; in series [3] it was 16 to 32%; in series [4] it was 51 to 56%; in series [5], 140 to 150%. In addition, the EC50 at Retinoid X receptor worked out at 7.9 nM.
In the case of `CCN(c1ccc(C(=O)O)c(F)c1)c1ccc2c(c1)C(C)(C)CCC2(C)C`, the figures for the Activity entry in series [1], in series [2] and in series [3] were “Active”, 27 to 66% and 16 to 32%, respectively. Besides, the EC50 on Retinoid X receptor came out at 125.6 nM.
